Measurements from ChEMBL document CHEMBL4321859, “Unforeseen Possibilities To Investigate the Regulation of Polyamine Metabolism Revealed by Novel C-Methylated Spermine Derivatives” (J Med Chem, 2019).
Calls of active or inactive are those of the source. The calls are words filed in the database; no cut-off is given here.

Columns and labels:
[1] = target: T1, S-adenosylmethionine decarboxylase proenzyme (Homo sapiens) (UniProt P17707); test: Inhibition of AdoMetDC in human DU145 cells at 100 uM after 3 days; assay type: cell-based
T1 sequence (whole entry): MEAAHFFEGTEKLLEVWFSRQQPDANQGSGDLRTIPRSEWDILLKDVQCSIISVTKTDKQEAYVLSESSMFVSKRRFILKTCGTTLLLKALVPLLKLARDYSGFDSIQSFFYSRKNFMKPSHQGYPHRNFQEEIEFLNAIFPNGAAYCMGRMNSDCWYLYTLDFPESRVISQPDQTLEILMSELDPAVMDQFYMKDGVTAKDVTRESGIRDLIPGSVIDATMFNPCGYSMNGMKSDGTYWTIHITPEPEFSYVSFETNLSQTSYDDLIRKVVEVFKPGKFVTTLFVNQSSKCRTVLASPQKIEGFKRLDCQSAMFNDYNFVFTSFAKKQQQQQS

[2] = target: Diamine acetyltransferase 1 (Mus musculus) (UniProt P48026); test: Inhibition of recombinant mouse SSAT using spm as substrate at 500 uM relative to control
Sequence of Diamine acetyltransferase 1 (Mus musculus) (UniProt P48026) (P48026 whole entry): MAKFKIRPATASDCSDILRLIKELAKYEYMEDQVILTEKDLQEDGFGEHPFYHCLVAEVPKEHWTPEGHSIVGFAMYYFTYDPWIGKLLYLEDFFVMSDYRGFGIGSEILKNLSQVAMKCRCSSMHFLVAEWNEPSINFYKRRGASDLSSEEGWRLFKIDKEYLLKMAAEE
Summary of the method: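 Mouse recombinant SSAT acetylation with spermine fixed at 50 μM as substrate, analogue present at 500 μM. Activity expressed relative to reaction without analogue.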

[3] = target: Ornithine decarboxylase antizyme 1 (Homo sapiens) (UniProt P54368); test: Induction of OAZ1 in human DU145 cells assessed as reduction in intracellular ODC activity at 10 uM after 6 hrs relative to control; design: scale not given: the % may be the effect or the level left
Sequence of Ornithine decarboxylase antizyme 1 (Homo sapiens) (P54368 whole entry): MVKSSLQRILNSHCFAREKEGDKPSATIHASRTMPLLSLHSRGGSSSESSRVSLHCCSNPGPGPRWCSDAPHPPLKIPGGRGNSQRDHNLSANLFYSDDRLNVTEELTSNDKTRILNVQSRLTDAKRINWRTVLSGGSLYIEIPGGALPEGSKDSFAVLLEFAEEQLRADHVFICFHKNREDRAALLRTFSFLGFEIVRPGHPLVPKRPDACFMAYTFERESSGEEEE

[4] = target: Diamine acetyltransferase 1 (Homo sapiens) (UniProt P21673); test: Induction of changes in SSAT activity in human DU145 cells at 100 uM after 6 hrs; assay type: cell-based
Sequence of Diamine acetyltransferase 1 (Homo sapiens) (P21673 whole entry): as the sequence (P48026 whole entry) above, with K5V, S12A, D32E, Q42L, K119R, A169T counted along it

[5] = target: Spermine oxidase (Homo sapiens) (UniProt Q9NWM0); test: Inhibition of recombinant human SMOX at 50 uM using spermine as substrate relative to control
Sequence of Spermine oxidase (Homo sapiens) (Q9NWM0 whole entry): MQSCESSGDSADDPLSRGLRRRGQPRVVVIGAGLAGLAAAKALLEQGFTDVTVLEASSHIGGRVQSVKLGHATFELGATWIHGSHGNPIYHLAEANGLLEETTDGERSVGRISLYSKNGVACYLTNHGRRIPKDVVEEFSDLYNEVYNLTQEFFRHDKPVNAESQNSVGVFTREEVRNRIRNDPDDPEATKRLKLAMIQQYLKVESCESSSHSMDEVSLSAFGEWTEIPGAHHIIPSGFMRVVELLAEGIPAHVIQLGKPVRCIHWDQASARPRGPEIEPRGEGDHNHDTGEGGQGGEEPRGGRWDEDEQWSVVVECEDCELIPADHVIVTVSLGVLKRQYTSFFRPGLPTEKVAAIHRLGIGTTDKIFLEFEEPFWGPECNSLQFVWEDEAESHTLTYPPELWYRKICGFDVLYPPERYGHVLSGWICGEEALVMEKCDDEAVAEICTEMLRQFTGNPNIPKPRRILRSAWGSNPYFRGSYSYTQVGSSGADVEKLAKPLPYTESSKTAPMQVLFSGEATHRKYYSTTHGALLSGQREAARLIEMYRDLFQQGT
Summary of the method: (§1)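 Competition with natural substrate at fixed 50 μM: spermine for purified bovine plasma SSAO and human recombinant SMOX, N1-acetylspermidine for human recombinant APAO. Analogue tested at 50 μM, with activity expressed relative to reaction without analogue.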

DU-145 = test: Reversal of alpha-difluoromethylornithine-induced growth arrest in human DU145 cells at 100 uM after 3 days; assay type: functional, cell-based
Summary of the method: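 DU145 cells cultured 3 days with 100 μM analogue, with or without 5 mM DFMO, all supplemented with 1 mM aminoguanidine. Growth assessed by electronic cell counting. Means ± SD, n = 3.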

[6] = target: T2, Amine oxidase [copper-containing] 3 (Bos taurus) (UniProt Q9TTK6); test: Inhibition of bovine plasma SSAO at 50 uM using spermine as substrate relative to control; summary of the method: as §1
T2 sequence (whole entry): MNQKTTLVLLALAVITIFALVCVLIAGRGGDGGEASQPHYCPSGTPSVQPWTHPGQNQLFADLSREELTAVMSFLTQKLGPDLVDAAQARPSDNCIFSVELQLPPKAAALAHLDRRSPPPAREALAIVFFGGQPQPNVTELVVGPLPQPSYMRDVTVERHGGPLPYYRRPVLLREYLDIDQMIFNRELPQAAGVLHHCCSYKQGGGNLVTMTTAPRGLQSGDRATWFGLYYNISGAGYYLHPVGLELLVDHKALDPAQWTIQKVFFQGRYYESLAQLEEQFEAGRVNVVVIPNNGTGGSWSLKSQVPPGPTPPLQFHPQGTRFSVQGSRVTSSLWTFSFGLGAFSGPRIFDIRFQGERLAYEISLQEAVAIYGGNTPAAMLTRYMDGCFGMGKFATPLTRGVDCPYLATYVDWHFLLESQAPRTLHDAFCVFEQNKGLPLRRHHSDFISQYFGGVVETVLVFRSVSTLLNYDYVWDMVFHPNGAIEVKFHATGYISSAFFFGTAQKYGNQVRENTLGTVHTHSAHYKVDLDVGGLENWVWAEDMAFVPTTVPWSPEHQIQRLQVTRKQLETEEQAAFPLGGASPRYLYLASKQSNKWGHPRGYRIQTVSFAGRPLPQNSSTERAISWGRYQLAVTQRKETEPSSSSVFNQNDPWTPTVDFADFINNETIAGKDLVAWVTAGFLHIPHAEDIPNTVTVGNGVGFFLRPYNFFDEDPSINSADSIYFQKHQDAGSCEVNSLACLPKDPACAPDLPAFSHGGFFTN

[7] = target: Ornithine decarboxylase antizyme 1 (Homo sapiens) (UniProt P54368); test: Induction of OAZ1 in human DU145 cells assessed as reduction in intracellular ODC activity at 100 uM after 6 hrs relative to control; design: scale not given: the % may be the effect or the level left
[8] = target: Diamine acetyltransferase 1 (Homo sapiens) (UniProt P21673); test: Induction of changes in SSAT activity in human DU145 cells at 100 uM after 3 days; assay type: cell-based
[9] = target: T1, S-adenosylmethionine decarboxylase proenzyme (Homo sapiens); test: Inhibition of AdoMetDC in human DU145 cells at 100 uM after 6 hrs; assay type: cell-based
[10] = target: T3, Ornithine decarboxylase (Homo sapiens) (UniProt P11926); test: Inhibition of ODC in human DU145 cells at 100 uM after 6 hrs; assay type: cell-based
T3 sequence (whole entry): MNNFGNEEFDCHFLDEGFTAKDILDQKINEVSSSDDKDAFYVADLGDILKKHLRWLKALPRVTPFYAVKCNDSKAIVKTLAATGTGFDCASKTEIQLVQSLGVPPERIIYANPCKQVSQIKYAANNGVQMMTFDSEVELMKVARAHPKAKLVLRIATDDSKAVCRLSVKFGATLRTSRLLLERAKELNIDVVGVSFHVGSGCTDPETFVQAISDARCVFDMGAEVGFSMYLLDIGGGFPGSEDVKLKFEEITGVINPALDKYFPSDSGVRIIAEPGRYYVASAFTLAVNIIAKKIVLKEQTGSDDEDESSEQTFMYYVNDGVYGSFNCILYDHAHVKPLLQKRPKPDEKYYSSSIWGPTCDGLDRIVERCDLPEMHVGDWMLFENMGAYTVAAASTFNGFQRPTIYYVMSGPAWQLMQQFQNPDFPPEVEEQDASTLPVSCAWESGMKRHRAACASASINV

[11] = target: T3, Ornithine decarboxylase (Homo sapiens); test: Inhibition of ODC in human DU145 cells at 100 uM after 3 days; assay type: cell-based
CC(CCN)NCCCCNC(C)CCN = test: (§2) Substrate activity at recombinant mouse SSAT assessed as Km at 2000 to 6000 uM; assay type: ADME
CC(CN)CNCCCCNCC(C)CN = test: as §2; assay type: ADME
[12] = target: Spermine oxidase (Homo sapiens) (UniProt Q9NWM0); test: Inhibition of recombinant human SMOX at 500 uM using spermine as substrate relative to control
Summary of the method: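 Human recombinant SMOX reaction with spermine fixed at 50 μM as substrate, analogue added at 500 μM. Activity expressed relative to reaction without analogue.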

Sequence of Diamine acetyltransferase 1 (Mus musculus) (chain, as listed by the source): as the sequence (P48026 whole entry) above

Row | Molecule | inhibition [1] | inhibition [2] [%] | Activity [3] [%] | Activity [4] | inhibition [5] [%] | Activity (DU-145) | inhibition [6] | Activity [7] [%] | Activity [8] | inhibition [9] | inhibition [10] | inhibition [11] | Km (CC(CCN)NCCCCNC(C)CCN) [µM] | Vmax (CC(CCN)NCCCCNC(C)CCN) [µmol/min/mg] | Km (CC(CN)CNCCCCNCC(C)CN) [µM] | Vmax (CC(CN)CNCCCCNCC(C)CN) [µmol/min/mg] | inhibition [12] [%]
1 | CC(CCN)NCCCCNC(C)CCN (centres undefined) | Active | 75 | 5 | inactive | 70 | Active | inactive | 55 | inactive | Active | inactive | inactive |  |  |  |  | 
2 | CC(N)CCNCCCCNCCC(C)N (centres undefined) | Active | 80 | 80 | inactive |  | Active | inactive |  | Active | Active | Active | Active |  |  |  |  | 
3 | Diamine acetyltransferase 1 (Mus musculus) |  |  |  |  |  |  |  |  |  |  |  |  | 60 | 0.136 | 52 | 0.895 | 
4 | NCCCNCCCCNCCCN |  |  | 80 |  |  |  |  |  |  |  | Active | Active |  |  |  |  | 
5 | CC(CN)CNCCCCNCC(C)CN (centres undefined) | Active |  | 80 | inactive |  | Active | 80% |  | Active | Active | Active | Active |  |  |  |  | 70
